GI50 and RatioGI50 data for 18 molecules are collected here from ChEMBL document CHEMBL1139925, “Synthesis and topoisomerase poisoning activity of A-ring and E-ring substituted luotonin A derivatives” (2007).

Type in all cases: functional
The test system of one assay is CCRF-CEM. The assay can be described thus: Growth inhibition of human CEM cells by Alamar blue assay. The procedure, abridged:
(§1)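 Leukemia lines (CEM, topo I-mutant CEM/C2, HL60, topo II-mutant MX2) seeded in 96-well plates. HL60/MX2 were kept in RPMI1640 with 10% FCS, 10 mM Hepes and 2 mM glutamine. After one day, DMSO-dissolved compounds were diluted in medium over a 5-point range and added. GI50 = concentration giving 50% growth inhibition versus control.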
In general terms: Resazurin is reduced to fluorescent resorufin, in cell work by metabolically active cells.

For assay [1], the system named is HL-60. The assay can be described thus: Growth inhibition of human HL60 cells by Almar blue assay. The procedure, abridged:
as §1

In assay [2] the test system is MCF7. Kind of assay: Growth inhibition of adriamycin-resistant MCF7 cells after 4 days. The settings on record: Homo sapiens, MCF7, 96 h. An outline of the steps: (§2)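 Adherent lines (HeLa S3 in MEM/7% FCS; MCF7 and ADR-Res) seeded at 2 · 10^3 cells per well. After one day, compounds in DMSO were diluted in culture medium over a 5-point range and added. Cells stained with 0.2% crystal violet in 20% ethanol for 1 h, washed, solubilized in 10% acetic acid, A570 read. GI50 = concentration giving 50% growth inhibition versus control.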

Assay [3] relates to CEM/C2. Kind of assay: Ratio of GI50 for camptothecin-resistant human CEM/C2 cells to GI50 for human CEM cells. The procedure, abridged:
(§3)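 Relative resistance index from GI50 values in paired 5-point growth inhibition assays run in parallel: GI50 in the mutant line (CEM/C2 or MX2) divided by GI50 in its parental line (CEM or HL60).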

The subject of assay [4] is CEM/C2. The assay can be described thus: Growth inhibition of topoisomerase 1 mutated CEM/C2 cells by Alamar blue assay. The settings on record: Homo sapiens. An outline of the steps:
as §1

Assay [5] has as its system HL-60. The assay can be described thus: Ratio of GI50 for mitoxantrone-resistant human MX2 cells to GI50 for human HL60 cells. An outline of the steps: as §3
Assay [6] has as its system MCF7. Kind of assay: Growth inhibition of MCF7 cells after 4 days. The settings on record: Homo sapiens, MCF7, 96 h. An outline of the steps: as §2
In the next assay the test system is HeLa. The assay can be described thus: Growth inhibition of HeLa cells after 4 days. The settings on record: Homo sapiens, 96 h. An outline of the steps: as §2
Assay [7] can be described thus: Growth inhibition of topoisomerase 2 mutated mitoxantrone-resistant MX2 cells by Alamar blue assay. The settings on record: Homo sapiens. An outline of the steps: as §1

Where only a bound is given, the exact number is not on record here.

What is called GI50 is the concentration at which growth is held to half of that of the control. The low end stands for more potent growth inhibition, the high end for less potent growth inhibition. As for `CCN(CC)CCOc1ccc2nc3c(cc2c1)Cn1c-3nc2ccccc2c1=O`, the GI50 turned out to be 3 µM in the assay on CCRF-CEM; 4 µM with HL-60 [1]; 4 µM in the assay with MCF7 [2]; 7 µM in the assay on CEM/C2 [4]; 3 µM with MCF7 [6]; 2 µM with HeLa. In addition, the GI50 in assay [7] came out at 10 µM. In addition, the values for the RatioGI50 in the assay on CEM/C2 [3] and in the assay with HL-60 [5] were 2 and 2.5, respectively.

With `CN(C)CCOc1ccc2nc3c(cc2c1)Cn1c-3nc2ccccc2c1=O`, the GI50 in the assay on CCRF-CEM worked out at 3 µM; in the assay on HL-60 [1], 4 µM; in the assay with MCF7 [2], 4 µM; in the assay on CEM/C2 [4], 7 µM; with MCF7 [6], 2 µM; in the assay on HeLa, 2 µM. In addition, in assay [7], the GI50 stood at 9 µM. In addition, the RatioGI50 in the assay with CEM/C2 [3] and in the assay on HL-60 [5] was 2 throughout.

As for `CN(C)Cc1c(O)ccc2nc3c(cc12)Cn1c-3nc2ccccc2c1=O`, the GI50 in the assay on CCRF-CEM was 30 µM; in the assay with HL-60 [1] it was 20 µM; with MCF7 [2], more than 20 µM; in the assay on CEM/C2 [4], more than 40 µM; in the assay on MCF7 [6], 13 µM; with HeLa it was 10 µM. This molecule also returned a GI50 in [7] of more than 40 µM. For the same molecule, the results for the RatioGI50 with CEM/C2 [3] and in the assay on HL-60 [5] were more than 1.5 and more than 2, respectively.

With `O=c1c2ccccc2nc2n1Cc1cc3c(CN4CCOCC4)c(O)ccc3nc1-2`, the GI50 in the assay on MCF7 [2], with MCF7 [6] and with HeLa was more than 20 µM throughout.

For the molecule `O=c1c2ccccc2nc2n1Cc1cc3cc(O)ccc3nc1-2` [10-HYDROXYLUOTONIN A], the GI50 in the assay with MCF7 [2] was more than 20 µM; in the assay with MCF7 [6] it was more than 20 µM; in the assay on HeLa, more than 10 µM.

`COc1ccc2nc3c(cc2c1)Cn1c-3nc2ccccc2c1=O` [10-METHOXYLUOTONIN A]: the values for the GI50 in the assay with MCF7 [2], with MCF7 [6] and in the assay with HeLa were more than 20 µM, more than 20 µM and more than 10 µM, respectively.

For `CC(=O)Nc1cccc2c(=O)n3c(nc12)-c1nc2ccccc2cc1C3` [16-ACETAMIDOLUOTONIN A], the GI50 in the assay on MCF7 [2], in the assay on MCF7 [6] and in the assay with HeLa was more than 20 µM each time.

As to `Nc1cccc2c(=O)n3c(nc12)-c1nc2ccccc2cc1C3` [16-AMINOLUOTONIN A], the GI50 in the assay on CCRF-CEM was 6 µM; with HL-60 [1], 15 µM; in the assay on MCF7 [2], 3 µM; in the assay on CEM/C2 [4] it was more than 40 µM; in the assay on MCF7 [6], 2 µM; in the assay with HeLa, 2 µM. This molecule came in with a GI50 in assay [7] of more than 40 µM. For the same molecule, the RatioGI50 is reported as more than 7 with CEM/C2 [3] and more than 2.5 in the assay with HL-60 [5].

As for `O=c1c2cccnc2nc2n1Cc1cc3ccccc3nc1-2` [16-AZALUOTONIN A], the GI50 with MCF7 [2], in the assay with MCF7 [6] and with HeLa was more than 20 µM in each case.

With `O=c1c2cccc(Cl)c2nc2n1Cc1cc3ccccc3nc1-2` [16-CHLOROLUOTONIN A], the GI50 in the assay on MCF7 [2] was 13 µM; with MCF7 [6], 10 µM; in the assay with HeLa it was more than 10 µM.

Take `COc1cccc2c(=O)n3c(nc12)-c1nc2ccccc2cc1C3` [16-METHOXYLUOTONIN A]: the GI50 with MCF7 [2] was more than 20 µM; with MCF7 [6] it was more than 20 µM; in the assay on HeLa, 12 µM.

Consider `O=c1c2cc(O)c(O)cc2nc2n1Cc1cc3ccccc3nc1-2` [17,18-DIHYDROXYLUOTONIN A], for which the GI50 is 9 µM with CCRF-CEM; more than 40 µM with HL-60 [1]; more than 20 µM in the assay with MCF7 [2]; more than 40 µM in the assay on CEM/C2 [4]; 10 µM in the assay on MCF7 [6]; 6 µM with HeLa. For the same molecule, the GI50 in [7] was more than 40 µM. Further, in the assay with CEM/C2 [3], the RatioGI50 was more than 4.

As to `COc1cc2nc3n(c(=O)c2cc1OC)Cc1cc2ccccc2nc1-3` [17,18-DIMETHOXYLUOTONIN A], the GI50 was more than 20 µM in the assay on MCF7 [2], more than 20 µM in the assay with MCF7 [6] and more than 10 µM with HeLa.

As for `CC[C@@]1(O)C(=O)OCc2c1cc1n(c2=O)Cc2cc3ccccc3nc2-1` [CAMPTOTHECIN], the GI50 in the assay on CCRF-CEM was 0.002 µM; with HL-60 [1] it was 0.03 µM; in the assay on MCF7 [2] it was 0.01 µM; in the assay with CEM/C2 [4], more than 1 µM; in the assay on MCF7 [6], 0.01 µM; in the assay on HeLa, 0.01 µM. The molecule further gave a 50% growth inhibitory concentration (GI50) in assay [7] of 0.02 µM. The RatioGI50 in the assay on CEM/C2 [3] was more than 500.

For the molecule `CCc1c2c(nc3ccc(OC(=O)N4CCC(N5CCCCC5)CC4)cc13)-c1cc3c(c(=O)n1C2)COC(=O)[C@]3(O)CC` [IRINOTECAN], the GI50 with MCF7 [2], in the assay with MCF7 [6] and in the assay on HeLa was more than 1 µM throughout.

Take `O=c1c2ccccc2nc2n1Cc1cc3ccccc3nc1-2` [LUOTONIN A]: the GI50 was not below 40 µM in the assay on CCRF-CEM; 5 µM with MCF7 [2]; more than 40 µM in the assay with CEM/C2 [4]; 3 µM with MCF7 [6]; 3 µM with HeLa.

With `O=C1c2c(O)ccc(O)c2C(=O)c2c(NCCNCCO)ccc(NCCNCCO)c21` [MITOXANTRONE], the GI50 with HL-60 [1] was determined as 0.01 µM; in assay [7], 0.13 µM. Besides, in the assay with HL-60 [5], the RatioGI50 turned out to be 13.

`CC[C@@]1(O)C(=O)OCc2c1cc1n(c2=O)Cc2cc3c(CN(C)C)c(O)ccc3nc2-1` [TOPOTECAN]: the GI50 in the assay with MCF7 [2] was 0.04 µM; in the assay on MCF7 [6], 0.05 µM; with HeLa it was 0.03 µM.
